Source: PubChem BioAssay AID602190 (Broad Institute, 2012)
Records with an inconclusive call do not appear. Activity calls are given as the source filed them.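 Rule for the calls: active = compound whose fitted half-maximal concentration, in every repeat run, is at most twice the top dose tested; inconclusive = repeat runs disagree, or a flat or poor curve fit; inactive = every repeat run called inactive.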

Tested on: not listed separately
Assay: C. albicans isolate growth inhibitors, no fluconazole added – CaCi-2 strain, plate reader, dry powder, dose response (AID 602190)
Conditions: C. albicans CaCi-2 growth, Alamar Blue fluorescence, 48 h; at 26 µM (top of the series)
Method in brief: (§1)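 Material – Candida albicans strain CaCi-2, a fluconazole-resistant clinical isolate · Quantity – inoculum OD600 0.00015 · Dosing – test compounds in a dose-response series · Incubation – 48 h static exposure at 37 °C, 2 h Alamar Blue · Technique – Alamar Blue fluorescence · Measure – growth inhibition from lowered fluorescence · Control set – amphotericin 10 µM positive control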
In the case of `Cc1ccc(-c2nc3c(Cl)cc(Cl)cc3c(=O)n2O)cc1`, the activity change, negative = inhibition is reported as -45% (inactive).
For `O=C(Nc1nc(-c2ccccc2)cs1)c1ccc(Br)s1`, the activity change, negative = inhibition was -11.8% (inactive).
For `Cc1ccc(C(=O)Nc2nnc(-c3ccccc3)o2)cc1C`, the activity change, negative = inhibition was -9.38% (inactive).
In the case of `O=C(Nc1nc(-c2ccc3c(c2)CCCC3)cs1)c1ccccc1`, the activity change, negative = inhibition is reported as -18.1% (inactive).
In the case of `C=CCNC(=S)N/N=C(\C)c1ccccn1`, the activity change, negative = inhibition is reported as -68% (inactive).
In the case of `O=C(Nc1nc(-c2ccccn2)cs1)c1ccccc1`, the activity change, negative = inhibition is reported as 6.07% (inactive).
For `NC(=O)c1cccc(C(=O)Nc2nc(-c3ccc4c(c3)CCCC4)cs2)c1`, the activity change, negative = inhibition was 4.94% (inactive).

Tested on: C. albicans CaCi-2 growth, Alamar Blue fluorescence, 48 h
Assay: as above
Conditions: not given
Method in brief: as §1
`Oc1c(C(c2ccc(Cl)cc2)N2CCCC2)ccc2cccnc12` (stereo unspecified) gave an AC50 of 5.03 µM.
For `O=C(Nc1nnc(-c2ccc3c(c2)CCCC3)o1)c1ccccc1`, the AC50 was 17.6 µM.
With `C/C(=N\NC(=O)c1cc2ccccc2cc1O)c1ccccn1` the AC50 was 6.11 µM.
`Oc1c(C(c2ccccc2Cl)N2CCCCC2)ccc2cccnc12` (stereo unspecified) showed an AC50 of 8.88 µM.
In the case of `O=C(NNC(=S)Nc1ccc(Cl)c(Cl)c1)c1ccccn1`, the AC50 is reported as 13 µM.
`Cc1cc(C)n(-c2nc3ccccc3c(=O)n2OCC#N)n1` gave an AC50 of 6.87 µM.
`CN1CCN(C(c2ccc(C(F)(F)F)cc2)c2ccc3cccnc3c2O)CC1` (stereo unspecified) gave an AC50 of 4.75 µM.
`O=C(Nc1nnc(-c2ccc3c(c2)CCCC3)o1)c1ccc(Cl)cc1Cl` showed an AC50 of 17.9 µM.
`CCOC(=O)N1C(=O)C2(CCCCC2)N(c2ccc(C)cc2)C1=S` gave an AC50 of 4.29 µM.
`O=C(Nc1nc(-c2ccccn2)cs1)c1ccc(Br)s1` showed an AC50 of 5.53 µM.
In the case of `O=C(Nc1nc(-c2ccccn2)cs1)c1ccc(Cl)s1`, the AC50 is reported as 6.89 µM.
Compound `Oc1c(CN2CCc3ccccc3C2)cc(Cl)c2cccnc12` has an AC50 of 1.57 µM.
Work on `O=C(Oc1c(Cl)cc(Cl)c2cccnc12)c1ccco1` yielded an AC50 of 0.708 µM.
Compound `Oc1c(CN2CCN(c3ccccc3)CC2)cc(Cl)c2cccnc12` has an AC50 of 2.72 µM.
